M1 agonist – M1 muscarinic receptor agonists, primary screen, CHO-M1 cells, Fluo-4 calcium, agonist mode; Fluo-4 calcium fluorescence; active compounds read high; B-score at 10 µM; 64,000 compounds, 3% hits;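 active = fluorescence rise, raw or as B-score row- and column-corrected plate score, outside the 99.7% band of its plate's samples, either direction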
S1P1 ag pot – S1P1 agonists and agonism potentiators, primary screen, cell-based, primary and confirmation screens, CRE-bla reporter | 56,000 compounds, 0.57% hits | Sphingosine 1-phosphate receptor 1 (Homo sapiens), P21453 | activation, % at 9.5 µM | S1P1 CRE-bla cells, forskolin, beta-lactamase FRET, potentiator mode; S1P1 agonist co-added at EC20, 2 nM; 100% = saturating reference agonist, 0% = basal;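 active = activation above a cutoff set at the mean activation of all tested compounds plus 3 SD, cut at about 54% in these data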;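 also: forskolin at 4 µM as EC80 and the EC20 agonist is SEW2871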
Target sequence (P21453 whole entry, looked up): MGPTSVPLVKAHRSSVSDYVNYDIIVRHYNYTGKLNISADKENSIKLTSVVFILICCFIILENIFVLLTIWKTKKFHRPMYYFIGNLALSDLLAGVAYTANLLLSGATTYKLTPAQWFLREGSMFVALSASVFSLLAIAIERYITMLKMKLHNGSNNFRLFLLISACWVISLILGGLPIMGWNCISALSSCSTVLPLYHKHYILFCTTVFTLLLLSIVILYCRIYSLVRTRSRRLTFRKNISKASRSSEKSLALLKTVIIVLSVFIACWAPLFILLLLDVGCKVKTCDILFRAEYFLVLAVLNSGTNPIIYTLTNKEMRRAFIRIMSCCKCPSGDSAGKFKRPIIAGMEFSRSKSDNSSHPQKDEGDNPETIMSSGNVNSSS
D1 allo mod – D1 CRE-luciferase signal change, two-sided – cell-based, HEK293 D1, dopamine EC30, D1 allosteric modulator project, primary screen; B-score at 10 µM; dopamine EC30 potentiation; actives deviate in either direction; D(1A) dopamine receptor (Homo sapiens), P21728; 58,000 compounds, 5.9% hits;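 active = luminescence count or its row- and column-corrected plate score outside the 99.7% band of the plate's sample wells, on either side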
M1 antagonist – antagonists of rat M1 muscarinic receptor. B-score at 10 µM. 64,000 compounds, 3.4% hits. Muscarinic acetylcholine receptor M1 (Rattus norvegicus), P08482. CHO-M1 cells, Fluo-4 calcium, ACh EC80 antagonist mode; active compounds read low;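 active = calcium fluorescence response, raw or row-and-column corrected B-score, differing from the plate sample mean either way at a set confidence level, mostly lower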
S1P3 agonist – human S1P3 receptor agonists, primary screen, cell-based, primary and confirmation, NFAT-BLA reporter. Sphingosine 1-phosphate receptor 3 (Homo sapiens), Q99500. S1P3 NFAT-BLA reporter cells, agonism, FRET ratio; relative to 1 µM S1P, basal subtracted. activation, % at 4.5 µM. 60,000 compounds, 0.1% hits. AID 373, 2006;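 active = activation above the screen-wide mean plus 3 SD, cut at about 4.5% in these data, passing the limit was not always enough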
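Assay system: CHO cells stably expressing human S1P3, Gα16 and NFAT-β-lactamase reporter. Timing: overnight plating, 4 h compound 37 °C, 2 h substrate RT. Signal: β-lactamase FRET emission ratio 460/535 nm. Measure: percent activation versus median 1 µM S1P response, basal-subtracted, per plate. Repeats: primary screen single test, confirmation screen in triplicate.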
D1 mod confirm – D1 receptor positive allosteric modulators, retest, confirmation, cell-based, HEK293 D1, CRE-luciferase, duplicate; shares compounds with D1 allo mod; dopamine EC30 potentiation; active compounds read high; luminescence at 10 µM; 2,200 compounds, 88% hits; AID 642, 2007;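 active = luminescence in either of two replicates above the same-plate mean plus 3 SD of the low-dose dopamine control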
D1 no dopamine – D1 receptor agonism without dopamine, confirmation, mechanism study for D1 allosteric modulator project, cell-based, HEK293 D1, CRE-luciferase, secondary assay 1 | luminescence, no dopamine; active compounds read high | 1,900 compounds, 0.8% hits | luminescence at 10 µM | shares compounds with D1 allo mod; in the data active = luminescence above about 3900
Isoprot counter – alters isoproterenol CRE-luciferase response in HEK293 cells. luminescence at 10 µM. shares compounds with D1 allo mod. 2,200 compounds, 63% hits. AID 647. HEK293 D1 CRE-luciferase, isoproterenol EC30 counter-screen; active compounds read high;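 active = luminescence in either replicate above plate mean of wells with a partly effective reference agonist dose plus 3 SD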;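 also: isoproterenol raises cAMP through native beta-adrenoceptor Gs so signal bypasses D1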
Large screens that a line does not name were inactive (follow-up assays come after a bar, where shown). In the library only some 11% were active in any assay of this set; here they are far more common.

Cc1c2c(nc3c(C(=O)NC4CCCCC4C)cnn13)CCCC2 (centres undefined)	D1 allo mod 8.2 (no result: S1P1 ag pot, S1P3 agonist) | D1 mod confirm 10904 | Isoprot counter 5444
Cc1cc(C)nc(N2CCCC(C(=O)NC(C)CCc3ccco3)C2)n1 (centres undefined)	none
COCc1cc(=O)[nH]c(/N=C(\N)Nc2ccc(C)cc2)n1	none
O=C(OCc1nnc(-c2ccccc2)o1)c1cc(S(=O)(=O)N2CCOCC2)c(Cl)cc1Cl	none
COC(=O)c1ccc(CSc2nc3c(cnn3-c3ccc(Cl)cc3)c(=O)[nH]2)o1	none
CC(C)CCSc1nc2c(c(=O)[nH]c(=O)n2C)n1CCc1ccccc1	D1 allo mod 2.58 | D1 mod confirm 15840 | D1 no dopamine inactive | Isoprot counter 4020
Cc1noc(C)c1CSc1nnc2scc(-c3ccccc3)n12	D1 allo mod 11 | D1 mod confirm 13660 | D1 no dopamine inactive | Isoprot counter 4560
CC(=O)N1CCN(CCN=CC2=C(O)CC(c3cccs3)CC2=O)CC1 (centres undefined)	none
Cc1nn(-c2ccccc2)c2sc(C(=O)OCc3nnc(-c4ccccc4)o3)cc12	none (no result: S1P1 ag pot, S1P3 agonist)
CNC(=O)N(C1=NCC(C)S1)c1ccc(F)cc1F (centres undefined)	D1 allo mod 5.3 (no result: S1P1 ag pot) | D1 mod confirm 16972 | D1 no dopamine inactive | Isoprot counter 3116
Cc1cc(C(=O)OCC(=O)Nc2ccc(F)cc2)c(C)o1	none (no result: S1P1 ag pot, S1P3 agonist)
Cc1nccn1-c1cc(C(C)C)c(C#N)c2nc3ccccc3n12	none
CCC(=O)n1nc(-c2ccco2)nc1N	D1 allo mod 15.1 (no result: S1P1 ag pot) | D1 mod confirm 6080 | D1 no dopamine inactive | Isoprot counter inactive
O=C(NCc1ccc2c(c1)OCO2)C1CCC(CNc2c(N3CCCC3)c(=O)c2=O)CC1 (centres undefined)	D1 allo mod 2.3 | D1 mod confirm inactive | D1 no dopamine inactive | Isoprot counter inactive
O=c1c(/C=N/O)c(Nc2ccccc2)nc2ccccn12	D1 allo mod 4.2 | D1 mod confirm 9580 | D1 no dopamine inactive | Isoprot counter 3320
COC(=O)c1cccc(Nc2nc3ccccc3nc2C)c1	D1 allo mod 5.2 | D1 mod confirm 9552 | D1 no dopamine inactive | Isoprot counter 3044
CCCn1c(SCC(=O)c2cc(OC)ccc2OC)nnc1C(C)C	none (no result: D1 allo mod)
CCOc1ccc(OCC)c2sc(C)nc12	D1 allo mod 10.8 | D1 mod confirm 20256 | D1 no dopamine inactive | Isoprot counter 3568
COC(=O)c1sc(NC(=O)CSc2nc3cccnc3n2C2CCCCC2)nc1C	D1 allo mod 9.5 | D1 mod confirm 10416 | D1 no dopamine inactive | Isoprot counter 3916
CC(=O)c1ccc(N2CCN(C(=O)c3cc4c(=O)n(C)c5ccccc5c4n3C)CC2)cc1	none
CCCc1[nH]nc2c1C(c1cccnc1)C(C#N)=C(N)O2 (centres undefined)	D1 allo mod 6.7 | D1 mod confirm inactive | D1 no dopamine inactive | Isoprot counter inactive
O=C(O)c1ccc(CSc2nnc(COc3ccc(Cl)cc3Cl)o2)cc1	D1 allo mod 5.6 | D1 mod confirm 10144 | Isoprot counter 3052
CCOC(=O)C1CSC(CC(=O)Nc2ccc(Cl)cc2)C(=O)N1 (centres undefined)	none
C=CCNC(=O)CC(C)C(CCCCC)C(=O)O (centres undefined)	none
CCCc1cc(=O)[nH]c(SC(CC)C(=O)Nc2ccccc2C#N)n1 (centres undefined)	none
